Here are results for 10 molecules from article PMC8148061 (Acta Pharmaceutica Sinica. B, 2020).

Read-outs that look alike come from different tables or passages of the source.

One assay concerns K562. Description: Antiproliferation cell assay. The class given is cell-based, human. To be noted: read-out: Cellular inhibition IC50 K562. Summed up:
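K562 (ATCC) cells were grown in RPMI-1640 with 10% FBS, penicillin, streptomycin and 2 mmol/L glutamine at 37 °C in humidified CO2. Log-phase cells were seeded at ~3000/well, rested overnight, then exposed to test compound or vehicle for 72 h (10 mmol/L DMSO stocks). CCK-8 was read as OD450−OD650, with viability normalised to no-cell blank and vehicle wells. IC50 came from concentration–response curve fitting, mean ± SD.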

In another assay the test system is Ba/F3 Bcr-Abl^T315I. Description: Antiproliferation cell assay. Format: cell-based. The settings on record: read-out: Cellular inhibition IC50 Ba/F3 Bcr-Abl^T315I.
Another assay has as its target Bcr-Abl^T315I (Homo sapiens, UniProt P00519+P11274, T315I). Briefly: Western blot degradation study in Ba/F3 cells expressed Bcr-Abl^T315I. The class given is cell-based. The settings on record: for DR against Ba/F3 Bcr-Abl^T315I (%) 100 nmol/L / DR against Ba/F3 Bcr-Abl^T315I (%) 300 nmol/L: 24 h treatment, Western blot.
The next assay concerns Ba/F3 Bcr-Abl^WT. Briefly: Antiproliferation cell assay. The class given is cell-based. To be noted: read-out: Cellular inhibition IC50 Ba/F3 Bcr-Abl^WT.

Consider “3-((1H-Pyrazolo[3,4-b]pyridin-5-yl)ethynyl)-N-(4-((4-(13-((2-(2,6-dioxopiperidin-3-yl)-1,3-dioxoisoindolin-4-yl)amino)-13-oxotridecyl)piperazin-1-yl)methyl)-3-(trifluoromethyl)phenyl)-4-methylbenzamide [7s]”, for which the IC50 in the assay on K562 (72 h, CCK-8, mean ± SD) was determined as 0.0578 ± 0.0195 µM; with Ba/F3 Bcr-Abl^T315I (72 h, CCK-8, mean ± SD), 0.114 ± 0.0299 µM; with Ba/F3 Bcr-Abl^WT (72 h, CCK-8, mean ± SD), 0.061 ± 0.0017 µM. In addition, the “DR against Ba/F3 Bcr-Abl^T315I (%) 100 nmol/L” value (shortened to “DR … (%) 100 nmol/L”) on Bcr-Abl^T315I is listed as −7.20%. In addition, at Bcr-Abl^T315I, the “DR against Ba/F3 Bcr-Abl^T315I (%) 300 nmol/L” value (“DR … (%) 300 nmol/L” below) is 45.61%.

For the molecule `Cc1ccc(C(=O)Nc2ccc(CN3CCN(CCCCCCCCCCCCCCC(=O)Nc4cccc5c4C(=O)N(C4CCC(=O)NC4=O)C5=O)CC3)c(C(F)(F)F)c2)cc1C#Cc1cnc2[nH]ncc2c1` (stereo not drawn) [7t, 3-((1H-Pyrazolo[3,4-b]pyridin-5-yl)ethynyl)-N-(4-((4-(15-((2-(2,6-dioxopiperidin-3-yl)-1,3-dioxoisoindolin-4-yl)amino)-15-oxopentadecyl)piperazin-1-yl)methyl)-3-(trifluoromethyl)phenyl)-4-methylbenzamide], the IC50 in the assay with K562 (Homo sapiens, K562, 72 h) came out at 0.19 ± 0.0266 µM; in the assay on Ba/F3 Bcr-Abl^T315I (Mus musculus, BaF3, 72 h), 0.399 ± 0.248 µM; with Ba/F3 Bcr-Abl^WT (Mus musculus, BaF3, 72 h), 0.3637 ± 0.0024 µM. Also, at Bcr-Abl^T315I, the “DR … (%) 100 nmol/L” value is given as 13.75%. Besides, the “DR … (%) 300 nmol/L” value on Bcr-Abl^T315I stood at 28.73%.

Regarding `Cc1ccc(C(=O)Nc2ccc(CN3CCN(CCOCCOCCOCCOCCC(=O)Nc4cccc5c4C(=O)N(C4CCC(=O)NC4=O)C5=O)CC3)c(C(F)(F)F)c2)cc1C#Cc1cnc2[nH]ncc2c1` (stereo not drawn) [7i, 1-(4-(4-(3-((1H-Pyrazolo[3,4-b]pyridin-5-yl)ethynyl)-4-methylbenzamido)-2-(trifluoromethyl)benzyl)piperazin-1-yl)-N-(2-(2,6-dioxopiperidin-3-yl)-1,3-dioxoisoindolin-4-yl)-3,6,9,12-tetraoxapentadecan-15-amide], the IC50 in the assay on K562 (Homo sapiens, K562, 72 h) was determined as 0.0114 ± 0.0073 µM; in the assay on Ba/F3 Bcr-Abl^T315I (Mus musculus, BaF3, 72 h) it was 0.0954 ± 0.0374 µM; in the assay on Ba/F3 Bcr-Abl^WT (Mus musculus, BaF3, 72 h), 0.0199 ± 0.0042 µM. In addition, the “DR … (%) 100 nmol/L” value at Bcr-Abl^T315I is recorded as −22.44%. The “DR … (%) 300 nmol/L” value on Bcr-Abl^T315I is given as −19.45%.

For `Cc1ccc(C(=O)Nc2ccc(CN3CCN(CCC(=O)Nc4cccc5c4C(=O)N(C4CCC(=O)NC4=O)C5=O)CC3)c(C(F)(F)F)c2)cc1C#Cc1cnc2[nH]ncc2c1` (stereo not drawn) [7l, 3-((1H-Pyrazolo[3,4-b]pyridin-5-yl)ethynyl)-N-(4-((4-(3-((2-(2,6-dioxopiperidin-3-yl)-1,3-dioxoisoindolin-4-yl)amino)-3-oxopropyl)piperazin-1-yl)methyl)-3-(trifluoromethyl)phenyl)-4-methylbenzamide], the IC50 in the assay with K562 (Homo sapiens, K562, 72 h) is 0.0021 ± 0.0009 µM; in the assay with Ba/F3 Bcr-Abl^T315I (Mus musculus, BaF3, 72 h), 0.0658 ± 0.0288 µM; with Ba/F3 Bcr-Abl^WT (Mus musculus, BaF3, 72 h) it was 0.0054 ± 0.0008 µM. For the same molecule, the “DR … (%) 100 nmol/L” value on Bcr-Abl^T315I was −30.35%. The “DR … (%) 300 nmol/L” value at Bcr-Abl^T315I amounted to 37.19%.

With `Cc1ccc(C(=O)Nc2ccc(CN3CCN(CCOCCOCCOCCC(=O)Nc4cccc5c4C(=O)N(C4CCC(=O)NC4=O)C5=O)CC3)c(C(F)(F)F)c2)cc1C#Cc1cnc2[nH]ncc2c1` (stereo not drawn) [compound 7h, 3-((1H-Pyrazolo[3,4-b]pyridin-5-yl)ethynyl)-N-(4-((4-(2-(2-(2-(3-((2-(2,6-dioxopiperidin-3-yl)-1,3-dioxoisoindolin-4-yl)amino)-3-oxopropoxy)ethoxy)ethoxy)ethyl)piperazin-1-yl)methyl)-3-(trifluoromethyl)phenyl)-4-methylbenzamide], the IC50 is 0.0137 ± 0.0093 µM in the assay on K562 (Homo sapiens, K562, 72 h); 0.0834 ± 0.0316 µM with Ba/F3 Bcr-Abl^T315I (Mus musculus, BaF3, 72 h); 0.0106 ± 0.0026 µM with Ba/F3 Bcr-Abl^WT (Mus musculus, BaF3, 72 h). For the same molecule, the “DR … (%) 100 nmol/L” value on Bcr-Abl^T315I was found to be 16.86%. The “DR … (%) 300 nmol/L” value at Bcr-Abl^T315I was determined as 78.34%. For the same molecule, the “improvement of DR compared with 7a” value on Bcr-Abl^T315I (DR at 300 nmol/L) is listed as “about 2 fold”.

Regarding `Cc1ccc(C(=O)Nc2ccc(CN3CCN(CCOCCC(=O)Nc4cccc5c4C(=O)N(C4CCC(=O)NC4=O)C5=O)CC3)c(C(F)(F)F)c2)cc1C#Cc1cnc2[nH]ncc2c1` (stereo not drawn) [7g, 3-((1H-Pyrazolo[3,4-b]pyridin-5-yl)ethynyl)-N-(4-((4-(2-(3-((2-(2,6-dioxopiperidin-3-yl)-1,3-dioxoisoindolin-4-yl)amino)-3-oxopropoxy)ethyl)piperazin-1-yl)methyl)-3-(trifluoromethyl)phenyl)-4-methylbenzamide], the IC50 in the assay with K562 (Homo sapiens, K562, 72 h) amounted to 0.0035 ± 0.0005 µM; in the assay with Ba/F3 Bcr-Abl^T315I (Mus musculus, BaF3, 72 h), 0.0675 ± 0.0032 µM; with Ba/F3 Bcr-Abl^WT (Mus musculus, BaF3, 72 h), 0.0207 ± 0.0024 µM. Also, the “DR … (%) 100 nmol/L” value at Bcr-Abl^T315I is on record as −11.43%. Moreover, at Bcr-Abl^T315I, the “DR … (%) 300 nmol/L” value is 28.39%.

`Cc1ccc(C(=O)Nc2ccc(CN3CCN(C)CC3)c(C(F)(F)F)c2)cc1C#Cc1cnc2[nH]ncc2c1` [GZD824, reference compound]: the IC50 with K562 (Homo sapiens, K562, 72 h) came to 0.0016 ± 0.0007 µM; in the assay with Ba/F3 Bcr-Abl^T315I (Mus musculus, BaF3, 72 h), 0.031 ± 0.0117 µM; in the assay with Ba/F3 Bcr-Abl^WT (Mus musculus, BaF3, 72 h), 0.0068 ± 0.0053 µM. Also, the “DR … (%) 100 nmol/L” value on Bcr-Abl^T315I was found to be 2.59%. The “DR … (%) 300 nmol/L” value on Bcr-Abl^T315I was 20.62%.

Consider `Cc1ccc(C(=O)Nc2ccc(CN3CCN(CCOCCOCCOc4cccc5c4C(=O)N(C4CCC(=O)NC4=O)C5=O)CC3)c(C(F)(F)F)c2)cc1C#Cc1cnc2[nH]ncc2c1` (stereo not drawn) [7c, 3-((1H-Pyrazolo[3,4-b]pyridin-5-yl)ethynyl)-N-(4-((4-(2-(2-(2-((2-(2,6-dioxopiperidin-3-yl)-1,3-dioxoisoindolin-4-yl)oxy)ethoxy)ethoxy)ethyl)piperazin-1-yl)methyl)-3-(trifluoromethyl)phenyl)-4-methylbenzamide], for which the IC50 worked out at 0.0032 ± 0.0001 µM in the assay on K562 (Homo sapiens, K562, 72 h); 0.212 ± 0.101 µM in the assay with Ba/F3 Bcr-Abl^T315I (Mus musculus, BaF3, 72 h); 0.0224 ± 0.0102 µM in the assay on Ba/F3 Bcr-Abl^WT (Mus musculus, BaF3, 72 h). Besides, the “DR … (%) 100 nmol/L” value on Bcr-Abl^T315I is on record as −15.62%. Also, the “DR … (%) 300 nmol/L” value on Bcr-Abl^T315I worked out at 9.98%.

Consider `Cc1ccc(C(=O)Nc2ccc(CN3CCN(CCCCCCCCCCC(=O)Nc4cccc5c4C(=O)N(C4CCC(=O)NC4=O)C5=O)CC3)c(C(F)(F)F)c2)cc1C#Cc1cnc2[nH]ncc2c1` (stereo not drawn) [7q, 3-((1H-Pyrazolo[3,4-b]pyridin-5-yl)ethynyl)-N-(4-((4-(11-((2-(2,6-dioxopiperidin-3-yl)-1,3-dioxoisoindolin-4-yl)amino)-11-oxoundecyl)piperazin-1-yl)methyl)-3-(trifluoromethyl)phenyl)-4-methylbenzamide], for which the IC50 came out at 0.0464 ± 0.0212 µM in the assay with K562 (Homo sapiens, K562, 72 h); 0.0701 ± 0.0343 µM with Ba/F3 Bcr-Abl^T315I (Mus musculus, BaF3, 72 h); 0.0361 ± 0.0009 µM with Ba/F3 Bcr-Abl^WT (Mus musculus, BaF3, 72 h). Further, the “DR … (%) 100 nmol/L” value at Bcr-Abl^T315I came out at 5.33%. At Bcr-Abl^T315I, the “DR … (%) 300 nmol/L” value was 14.25%.

As for `Cc1ccc(C(=O)Nc2ccc(CN3CCN(CCOCCOCCC(=O)N[C@H](C(=O)C4C[C@H](O)C[C@H]4C(=O)NCc4ccc(-c5scnc5C)cc4)C(C)(C)C)CC3)c(C(F)(F)F)c2)cc1C#Cc1cnc2[nH]ncc2c1` (stereo partly drawn) [7d, 3-((1H-Pyrazolo[3,4-b]pyridin-5-yl)ethynyl)-N-(4-((4-(2-(2-(3-(((2S)-1-((2R,4S)-4-hydroxy-2-((4-(4-methylthiazol-5-yl)benzyl)carbamoyl)cyclopentyl)-3,3-dimethyl-1-oxobutan-2-yl)amino)-3-oxopropoxy)ethoxy)ethyl)piperazin-1-yl)methyl)-3-(trifluoromethyl)phenyl)-4-methylbenzamide], the IC50 with K562 (Homo sapiens, K562, 72 h) is 0.031 ± 0.0001 µM; in the assay with Ba/F3 Bcr-Abl^T315I (Mus musculus, BaF3, 72 h), 0.981 ± 0.0249 µM; in the assay on Ba/F3 Bcr-Abl^WT (Mus musculus, BaF3, 72 h) it was 0.337 ± 0.0061 µM. The “DR … (%) 100 nmol/L” value on Bcr-Abl^T315I is on record as −18.26%. In addition, the “DR … (%) 300 nmol/L” value on Bcr-Abl^T315I is reported as −10.51%.
